High-throughput results: PubChem, several laboratories
SENP8 block-1 – blocks the human protease SENP8; inhibition, % at 10 µM; 330,000 tested, 1.2% active; AID 2540; purified SENP8, Z-RLRGG-aminoluciferin cleavage, luminescence; in the data active = inhibition above about 50%
SENP7 block – inhibitors of human SENP7 protease | recombinant SENP7, Z-RLRGG-aminoluciferin luminescence, 40 min | inhibition, % at 5 µM | 330,000 tested, 1.5% active;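 active = inhibition above about 50% at the single test dose, limit read from the data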
SENP1 inh – blocks the human SENP1 SUMO protease catalytic domain; Q9P0U3; recombinant SENP1 catalytic domain, CyPet-SUMO1-YPet FRET cleavage; inhibition, % at 10 µM; 360,000 tested, 0.21% active; AID 624204;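 active = inhibition at least 30% at 10 µM, raw YFP signal under a set limit, fluorescence ratio 0.5 to 1.5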
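Assay system: hSENP1 catalytic domain, recombinant. Amount: SENP1 enzyme, 20 pM final. Schedule: 50 min reaction, RT, dark. Technique: FRET, CFP and YFP emission. Control set: no-enzyme wells low, DMSO-plus-enzyme wells high control.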
UCH37 inh – inhibitors of human deubiquitinating enzyme UCH37; purified proteasome/UCH37, Ub-AMC cleavage fluorescence; inhibition, % (no concentration beside the values); 330,000 tested, 0.33% active; AID 588478;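 active = mean inhibition over replicate wells above about 20%, limit read from the data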
Target sequence (Q9Y5K5 whole entry, looked up): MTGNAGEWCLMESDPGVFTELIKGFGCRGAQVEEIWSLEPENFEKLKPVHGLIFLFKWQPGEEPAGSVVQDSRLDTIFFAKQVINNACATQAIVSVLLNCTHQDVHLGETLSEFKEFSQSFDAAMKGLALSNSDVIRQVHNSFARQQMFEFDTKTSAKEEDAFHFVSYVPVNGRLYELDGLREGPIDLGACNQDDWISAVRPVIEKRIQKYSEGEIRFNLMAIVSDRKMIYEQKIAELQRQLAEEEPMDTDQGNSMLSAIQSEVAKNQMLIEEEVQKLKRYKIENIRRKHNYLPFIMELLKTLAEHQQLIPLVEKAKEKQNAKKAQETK
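Material: Human UCH37 enzyme supplied as purified proteasome complex | Schedule: 30 min compound-proteasome preincubation then 25 min substrate reaction, room temperature | Detection: AMC fluorescence from Ub-AMC cleavage, excitation 355 nm, emission 460 nm | Benchmarks: Wells without proteasome as full block, compound-free enzyme plus substrate as uninhibited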
SENP8 block-2 – blocks human SENP8 cleavage of Nedd8 substrate. recombinant SENP8, Nedd8 substrate fluorescence. inhibition, % at 20 µM. 360,000 tested, 0.64% active; in the data active = inhibition mostly above about 40%, no sharp cut-off; inactive = mostly below about 27%
SENP6 block – blocks the human protease SENP6 | Q9GZR1 | Recombinant SENP6 catalytic domain, aminoluciferin luminescence | inhibition, % at 10 µM | 330,000 tested, 1.8% active | AID 2599;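 active = inhibition above about 50% at the single tested dose, limit read from the data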
SENP8 confirm – confirmation of human SENP8 protease inhibitors; 6,200 tested, 40% active; inhibition, % at 12.5 µM; shares compounds with SENP7 block; Recombinant SENP8, Z-RLRGG-aminoluciferin luminescence, 60 min;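 active = mean inhibition across replicates above about 50%, limit read from the data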
SENP6 confirm – confirmation of human SENP6 protease inhibitors. shares compounds with SENP7 block. recombinant SENP6, Z-RLRGG-aminoluciferin luminescence. inhibition, % at 12.5 µM. 6,200 tested, 58% active. AID 488915
SENP7 conf – confirmation of human SENP7 protease inhibitors | 6,200 tested, 69% active | shares compounds with SENP7 block | recombinant SENP7, Z-RLRGG-aminoluciferin luminescence, 40 min | inhibition, % at 12.5 µM
Casp3 SENP sel – inhibits human caspase-3 in SENP selectivity test | shares compounds with SENP7 block | 6,200 tested, 60% active | purified caspase-3, Z-DEVD-aminoluciferin luminescence, 60 min | inhibition, % at 12.5 µM;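 active = mean inhibition above about 50%, limit read from the data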
Target sequence (P42574 28-227 limits assumed): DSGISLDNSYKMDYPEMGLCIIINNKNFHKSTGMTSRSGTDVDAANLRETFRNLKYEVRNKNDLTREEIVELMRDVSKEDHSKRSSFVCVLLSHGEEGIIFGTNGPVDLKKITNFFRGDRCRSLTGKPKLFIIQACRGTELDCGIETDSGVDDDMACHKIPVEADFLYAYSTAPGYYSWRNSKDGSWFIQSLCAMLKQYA
SENP luc ctr – counter-screen for SENP inhibitors: luminescence interference | AID 488919 | inhibition, % at 12.5 µM | Pre-incubated SENP8/Z-RLRGG-aminoluciferin, luciferase luminescence interference | shares compounds with SENP7 block | 6,200 tested, 39% active;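 active = mean inhibition above about 50% when retested at one dose, limit read from the data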
Large screens that a line does not name were inactive (follow-up assays come after a bar, where shown). Shown are actives, neighbours in structure and some others; about 2.6% of the full set was active somewhere.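 The calls were made as follows, unless noted: active = mean inhibition above about 50% in the one-dose retest (limit read from the data); inactive = the rest.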

Cc1cc2ncc(-c3cccs3)nc2cc1C	SENP8 block-1 95.9, SENP7 block 97.9, SENP6 block 93.7 | SENP8 confirm 65.9 | SENP6 confirm 77.0 | SENP7 conf 67.0 | Casp3 SENP sel 85.8 | SENP luc ctr inactive
CCOC(=O)c1ccc(NC(=O)c2ccccc2[N+](=O)[O-])cc1	none
CCCC[n+]1ccn(C2=C([O-])c3ccccc3C(=O)/C2=N\S(=O)(=O)c2ccc(Cl)cc2)c1	SENP8 block-2 48, SENP6 block 57 (no result: UCH37 inh) | SENP8 confirm inactive | SENP6 confirm 50 | SENP7 conf inactive | Casp3 SENP sel inactive | SENP luc ctr inactive
COc1ccc(OCc2cccc(C(=O)O)c2)cc1	SENP8 block-1 97, SENP7 block 100, SENP6 block 98 | SENP8 confirm 100 | SENP6 confirm 101 | SENP7 conf 103 | Casp3 SENP sel 99 | SENP luc ctr 99
O=C(/C=C/c1ccccc1O)c1ccc(Cl)cc1	SENP6 block 67.1 | SENP8 confirm inactive | SENP6 confirm 55.2 | SENP7 conf inactive | Casp3 SENP sel inactive | SENP luc ctr 56.2
CCOC(=O)c1ccc(OCc2nc(-c3cccs3)no2)cc1	none
C/C(=N\NC(=O)c1cc(C)nc2ccccc12)c1ccco1	none (no result: UCH37 inh)
CC(=O)NCc1ccc(-c2nc3ccccc3s2)cc1	SENP8 block-1 64, SENP7 block 72, SENP6 block 80 | SENP8 confirm inactive | SENP6 confirm 59 | SENP7 conf 87 | Casp3 SENP sel 77 | SENP luc ctr inactive
CCc1ccccc1N/C(=N/S(=O)(=O)c1ccccc1)C(F)(F)F	none (no result: SENP8 block-1, SENP7 block, SENP1 inh, SENP8 block-2, SENP6 block)
CCOc1ccc(C2Nc3cccc4cccc(c34)N2)cc1OC	none
O=C(Nc1cc(Cl)ccc1N1CCOCC1)c1ccc(Br)o1	none
Cc1[nH]n(-c2ccccc2)c(=O)c1C=Nc1cnc2ccccc2c1	none
Cn1cccc1-c1cc(C(=O)NN=Cc2cccc(O)c2)[nH]n1	none (no result: SENP8 block-1, SENP7 block, SENP1 inh, SENP8 block-2, SENP6 block)
O=C(Cn1cc(SCc2ccc(F)cc2)c2ccccc21)N1CCOCC1	SENP6 block 58 | SENP8 confirm 50 | SENP6 confirm inactive | SENP7 conf 79 | Casp3 SENP sel inactive | SENP luc ctr inactive
Cc1ccc2c(c1)COc1c3ccc(C(=O)NC(C)C)cc3nn1-2	none
CCOc1ccc(NC(=S)Nc2cccc3cnccc23)cc1	SENP7 block 63, SENP6 block 87 | SENP8 confirm inactive | SENP6 confirm inactive | SENP7 conf inactive | Casp3 SENP sel inactive | SENP luc ctr inactive
COc1cccc(N/C=C/C(=O)c2ccc(OC)c(OC)c2)c1	SENP8 block-1 64.3, SENP7 block 75.4, SENP6 block 89.1 | SENP8 confirm inactive | SENP6 confirm 70.1 | SENP7 conf 93.4 | Casp3 SENP sel 70.0 | SENP luc ctr inactive
Cn1cc(Cl)c(C(=O)Nc2nc3ccc(Cl)cc3s2)n1	SENP7 block 95, SENP6 block 68 | SENP8 confirm inactive | SENP6 confirm inactive | SENP7 conf 67 | Casp3 SENP sel 55 | SENP luc ctr inactive
Cc1ccsc1C=NNc1ncnc2nc[nH]c12	none (no result: SENP8 block-1, SENP7 block, SENP1 inh, SENP8 block-2, SENP6 block)
COc1ccc(OC)c(-n2nnnc2SCC(=O)Nc2ccc(C(=O)N3CCCCC3)cc2)c1	SENP7 block 57 | SENP8 confirm inactive | SENP6 confirm inactive | SENP7 conf inactive | Casp3 SENP sel inactive | SENP luc ctr inactive
COc1ccc(-c2nc3ccccn3c2N=Cc2ccc(OC)c(OC)c2)cc1O	none (no result: SENP8 block-1, SENP7 block, SENP1 inh, SENP8 block-2, SENP6 block)
COc1ccccc1NC(=S)Nc1cccc2cnccc12	SENP7 block 81, SENP6 block 91 | SENP8 confirm inactive | SENP6 confirm inactive | SENP7 conf inactive | Casp3 SENP sel inactive | SENP luc ctr inactive
Cn1ccnc1SCC(=O)c1c[nH]c2ccccc12	SENP6 block 58.3 | SENP8 confirm inactive | SENP6 confirm inactive | SENP7 conf 78.2 | Casp3 SENP sel 78.2 | SENP luc ctr 53.9
COCC(=O)Nc1nc2ccc(C)cc2s1	SENP7 block 58, SENP6 block 68 | SENP8 confirm 67 | SENP6 confirm 62 | SENP7 conf 88 | Casp3 SENP sel 82 | SENP luc ctr 64
